Here are results for 13 compounds from ChEMBL document CHEMBL1212813, “alpha-Amino-3-hydroxy-5-methyl-4-isoxazolepropionic acid (AMPA) antagonists: from bench to bedside” (J Med Chem, 2010).

Data set [1] in a line: Displacement of [3H]kainate from kainate receptor in rat cortical membrane. In kind it is cell membranes. Background: Loss of bound radioactivity is the signal in a displacement assay; it reports binding, not function.
Data set [2] can be described thus: Displacement of [3H]AMPA from AMPA receptor in rat cortical membrane in presence of cyclothiazide. The data set is classed as cell membranes.
Data set [3] concerns Mus musculus. The experiment in a line: Anticonvulsant activity in ip dosed mouse assessed as inhibition of MES-induced tonic seizures. In kind it is functional.
The nature of data set [4]: Displacement of [3H]AMPA from AMPA receptor in rat cortical membrane. The data set is classed as cell membranes.
Data set [5] addresses Glutamate NMDA receptor. Description: Inhibition of NMDA receptor glycine site from rat cortical membrane.
Data set [6] is described as follows: Solubility of the compound at pH 7.4. The following applies: buffer. The data set is classed as physicochemical.
For the next data set, the system named is Rattus norvegicus. The experiment in a line: Anticonvulsant activity in po dosed rat assessed as inhibition of MES-induced tonic seizures. In kind it is functional.
The target of data set [7] is Glutamate NMDA receptor. The experiment in a line: Inhibition of NMDA receptor glutamate site from rat cortical membrane.
In data set [8] the target is Glutamate NMDA receptor. Description: Displacement of [3H](E)-3-(2-carboxy-2-phenylvinyl)-4,6-dichloro-1H-indole-2-carboxylic acid from NMDA receptor glutamate site from rat cortical membrane.
Data set [9] concerns Mus musculus. The experiment in a line: Anticonvulsant activity in po dosed mouse assessed as inhibition of MES-induced tonic seizures. In kind it is functional. The procedure, abridged: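 Mice were dosed orally 2 h before maximal electroshock. The read-out was protection from tonic convulsions, and an ED50 was derived.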

In brackets after ≈: the same amount, converted by molar mass.

One may read the IC50 as the point on the concentration scale where inhibition reaches its midpoint. As usually defined, the ED50 is the dose that gives a 50% effect, or the effect in half of the subjects. One may read the Ki as the equilibrium dissociation constant of an inhibitor or competing ligand from its target. Low values mean higher affinity, high ones lower affinity. By solubility is commonly meant the concentration that dissolves in the medium under given conditions. Higher therefore signals a readily soluble substance.

`CN(C)S(=O)(=O)c1cc2c(N=O)c(O)[nH]c2c2c1CCCC2`: the values for the IC50 in data set [1] and in data set [2] were 81 µM and 0.15 µM, respectively. For the same compound, the ED50 in the data set with Mus musculus [3] turned out to be 30 mg/kg.
Take `CS(=O)(=O)Nn1c(=O)[nH]c2cc(Cl)ccc2c1=O`: the ED50 in the data set with Mus musculus [3] came to 40 mg/kg.
With `O=[N+]([O-])c1ccc2nc(O)c(O)nc2c1`, in data set [4], the Ki was found to be 2 µM.
Same read-out and setting: as for `Oc1nc2ccc(-n3ccnc3)cc2nc1O`, the figure is 1.6 µM; as for `Oc1nc2ccccc2nc1O`, more than 100 µM.
Same read-out and setting: next, `N#Cc1ccc2nc(O)c(O)nc2c1`: 5 µM; `Oc1nc2cc(-n3ccnc3)c(-n3ccnc3)cc2nc1O`: 0.82 µM.
With `O=P(O)(O)CNCc1cc(Br)cc2nc(O)c(O)nc12`, in data set [4], the IC50 was 2.4 µM.
For `O=c1[nH]c2cc([N+](=O)[O-])cc(CNCP(=O)(O)O)c2[nH]c1=O`, the IC50 against Glutamate NMDA receptor [5] stood at 1.16 µM; against Glutamate NMDA receptor [7], 0.49 µM; in data set [4], 0.29 µM; in [1] it was 4.2 µM. This compound also came in with a solubility in [6] of 6600 µg/mL (≈ 20 mM). Further, the ED50 with Rattus norvegicus worked out at 5 mg/kg.
Regarding `C[C@H](NCc1cc([N+](=O)[O-])cc2nc(O)c(O)nc12)P(=O)(O)O`, the half-maximal inhibitory concentration (IC50) is 0.17 µM in data set [4] and 0.032 µM at Glutamate NMDA receptor [8].
Regarding `N#Cc1cc2c(cc1[N+](=O)[O-])=NC(=O)C(=O)N=2`, the IC50 at Glutamate NMDA receptor [5] worked out at 14 µM; in data set [4], 0.3 µM; in data set [1], 1.5 µM.
As for `CCC1(C)CC(=O)NC(=O)C1` [BEMEGRIDE], the ED50 in the data set with Mus musculus [9] came out at 23.9 mg/kg.
Still for that read-out and setting: next, `CN1CCc2cc3c(cc2[C@H]1[C@@H]1OC(=O)c2c1ccc1c2OCO1)OCO3` [BICUCULLINE]: 14.6 mg/kg.
